These results are taken from the RNAGym collection of RNA variant scans (doi:10.1101/gad.245936.114).

Variants at the floor of the assay were thinned out.

B1: tRNA (parent)
chain: CUCUCGGUAGCCAAGUUGGUUUAAGGCGCAAGACUUUAAUUUAUCACUACGAAAUCUUGAGAUCGGGCGUUCGACUCGCCCCCGGGAGAUUUUUUCCUCGAGCAA

This data set covers variants of B1. Briefly: nonsense suppression (GFP-seq) (ratio to wild type); higher = more function; SUP4oc tRNA, yeast GFP reporter sort-seq. In outline:
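Each variant's nonsense suppression (GFPSEQ) is a cell-share-weighted bin median GFP/RFP relative to the unmutated parent tRNA. Yeast with genome-integrated tRNA variants from a ~3% random-mutation library, a galactose-driven GFP ochre reporter and RFP were grown in raffinose/galactose medium with 80 mg/L adenine, then sorted into GFP/RFP bins for Illumina sequencing. Variants needed ≥100 reads and ≥30 cells.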
For the variant U16G G78C, the nonsense suppression turned out to be 0.113.
As for U20A U57A, the figure is at most 0.026; as for U16G, 1.
As to U17A U22G, the nonsense suppression stood at 1.03.
Regarding U17A A23C U71C, the nonsense suppression was at most 0.026.
As for U20C U76C, the figure is 0.228.
As for G18C C27G G67A G69C, the figure is 1.05.
The result for U17C A24C reads 0.276.
For the variant U17C A24G, the nonsense suppression is 0.0323.
The result for G18U G19A reads at most 0.026; that for U17G U63C, 0.799.
Turning to U17C U35G G61C U76C, the nonsense suppression was at most 0.026.
The result for U21A reads 1.02; that for U17G A24U, 0.159.
As for U17G A24C, the figure is 0.653; as for G18C G19A A24U, at most 0.026.
As to G19U A60U G73U, the nonsense suppression is at most 0.026.
As for U20A A24U U63A, the figure is at most 0.026; as for U17A U21C G85A, 1.06.
As for U20C A60G, the figure is 0.0437; as for U20A C75G G85U, 0.154.
As for U17G U55C, the figure is 0.0769.
Regarding U20A A23G U63C, the nonsense suppression was at most 0.026.
Turning to U16G G25C, the nonsense suppression was 0.2.
The result for G18A G25U G67C reads at most 0.026; that for G19A C64G C68U C82A, at most 0.026.
The result for U20G U71G reads at most 0.026; that for U20C U55C, 0.0996.
As for G19A A23C G85U, the figure is at most 0.026; as for U20G C80U, 0.202.
In the case of U20C C56G, the nonsense suppression is at most 0.026.
The result for U20C A31U reads 0.0722; that for U20C A31G, 0.0336.
As for U20G G26C, the figure is at most 0.026.
On to G19C U22C C68U, for which the nonsense suppression was at most 0.026.
The result for U20C reads 0.848; that for U20G, 0.989.
The result for U20A reads 1.18.
As for G18U G25U G67C, the figure is at most 0.026; as for U17C U22C A60G, 0.348; as for U20C U22C A54U, 0.412.
For G18A A54U, the nonsense suppression is at most 0.026.
On to G18C A33G C80G, for which the nonsense suppression was at most 0.026.
As for U20C G28A, the figure is 0.192; as for G19C U63C C83A, 0.789; as for U17G G32U U55A U57C U76C, at most 0.026.
Turning to G19C U21C, the nonsense suppression was at most 0.026.
The result for G18A A87G reads 0.036; that for U20C U22C, 0.814.
The result for U17C G73A reads 0.899; that for U20C U21C, 1.15.
U20C U21A: the nonsense suppression turned out to be 0.188.
The result for U20G U55C A74G reads at most 0.026; that for U17G A33U U63C G65C, at most 0.026; that for U17G G67A, 0.0593.
Turning to U20G G85U, the nonsense suppression is 0.81.
Consider U20G G85C, for which the nonsense suppression came out at 0.0271.
As for U16G A30G C64G, the figure is at most 0.026.
The result for U17G G61C reads 0.371; that for U17G G61U, 0.832; that for U17C G84A, 0.048.
As for G18U U76C G86U, the figure is at most 0.026; as for U17A G18U, at most 0.026; as for U20C G88U, at most 0.026.
With U17A A23U G84A, the nonsense suppression is at most 0.026.
Take U17A G28U A31C C80G G84C G86A: the nonsense suppression is at most 0.026.
The result for U17C U63A reads 0.197.
As for U17C U63G, the figure is 0.804.
The result for U17C U63C reads 1.18; that for U20C A31C C79A G85C, at most 0.026.
On to U17A G25C, for which the nonsense suppression turned out to be 0.068.
The result for G18A A24C reads 0.0483.
The result for U16G U63A reads 1.09; that for U20G C56U, 0.148; that for U17C C83U, 0.191.
On to U20C A87G, for which the nonsense suppression amounted to 0.213.
As for U20C A87U, the figure is 0.0273.
In the case of U20C C80U, the nonsense suppression was 0.036.
The result for U16G U76C reads 1.07.
The result for U20G U55C reads 0.849; that for U20G G59C C64A G85U, at most 0.026; that for U20A A60U C79U, 0.212.
For G19C C34U U71C C82G, the nonsense suppression was at most 0.026.
As for U20C A24C, the figure is 0.249; as for U17C C75A G88A, at most 0.026.
As for U16G C83U, the figure is 0.223; as for U17C C68A C82U, at most 0.026.
As for U17G G19C U21A U57A G78U, the figure is at most 0.026; as for U20G U22G, 1.06; as for U17G U63A C75A G85A, 1.08.
With U16G U76G G86C, the nonsense suppression was at most 0.026.
The result for U17G A87G reads 0.752; that for G19C C56U U57C, at most 0.026; that for U16G A30C A31G U55A U57A, at most 0.026.
As for U17A A87G, the figure is 1.19; as for U20G U21G, 0.75.
The result for U20G U21A reads 1.18; that for U20G U21C, 0.761.
On to G18A U21G C34U, for which the nonsense suppression was at most 0.026.
As for G19A U63C C82A, the figure is at most 0.026; as for U17G A54G U57C, at most 0.026.
On to U17G A60C, for which the nonsense suppression was determined as 0.188.
As for U17A G26U A89U, the figure is at most 0.026; as for G18U C82U G86C, at most 0.026; as for U16G C29U A89C, at most 0.026.
As for U20G U63G, the figure is 0.495; as for U20G U63A, 1.06.
As for U16C U76A A89U, the figure is at most 0.026; as for U20G G73A, 0.677; as for U16G U21C, 0.905.
As for U16G U21G, the nonsense suppression was 1.1.
For U17A C34U A74U, the nonsense suppression is at most 0.026.
The result for U20C C64U reads 0.0503.
As for G18U U20C U76G, the figure is 0.264.
The result for U20C U63G reads 0.0493.
As to U20A C56A G66A, the nonsense suppression is at most 0.026.
As for U20G A54U, the figure is 1.04.
With G19A U21G C64U, the nonsense suppression was at most 0.026.
As for U17A U20G G32A G61A C80U, the figure is at most 0.026.
The result for G18U G59A reads at most 0.026; that for U20G G28A C82U, 0.239.
The result for U16G U70A C82A reads at most 0.026.
For the variant U17A A33G, the nonsense suppression was determined as 0.104.
The result for U16G A54U U63G reads 0.278; that for U17C U63A C72G, at most 0.026.
The result for U17A A24C reads 0.902; that for U17A A24G, 0.0262; that for U17A A24U, 0.2.
The result for U17A C79A reads at most 0.026.
Consider U16G C34U, for which the nonsense suppression was at most 0.026.
With U16G A24U, the nonsense suppression amounted to 0.221.
Turning to U17C G28U A30C, the nonsense suppression was at most 0.026.
As for U20C A54U, the figure is 0.62.
The result for U20C A54G reads 0.052; that for U20C G28A U57G C77A, 0.813.
As for G19U G67U, the figure is at most 0.026; as for U20A A54U U76C, 0.24; as for U17C A62G U70C, at most 0.026.
For U17C A87G, the nonsense suppression turned out to be 0.226.
As for U20A G28A, the figure is 0.813; as for U20A G28C, 0.182; as for U17G A33U U63G C68A U71G, at most 0.026.
The result for U20G A33G reads 0.18; that for U20G A33U, 0.0902; that for U16G U17A, 1.05.
Turning to U16G U17C, the nonsense suppression came out at 1.05.
The result for U16G A54C C81U reads 0.0601; that for U17A U76C, 1.06.
The result for G19A G26U C27G reads at most 0.026; that for U20A G73C, 0.0366.
The result for U20G A60U reads 1.12; that for U20G A60G, 0.477; that for U17A U70G, at most 0.026.
Take U20G C29U: the nonsense suppression came to 1.12.
The result for U20A C75G reads 0.473; that for U17C U55C G59A G66C, at most 0.026.
The result for U20C C72G reads 0.063; that for U17C U21G, 0.801; that for U20C U35C, 0.0559.
In the case of G18U U20G G65C G66C, the nonsense suppression is at most 0.026.
As for G18A A30G, the figure is 0.0263.
The result for G18A A30U reads 0.0262; that for U17A A23C C68G, at most 0.026.
For U20G C79G A87G, the nonsense suppression is at most 0.026.
As to U20G G67A, the nonsense suppression amounted to 0.0529.
As for U20A C34U G66U, the figure is at most 0.026; as for G18C A54G, at most 0.026.
